{
  "source": "paper PMC5726523",
  "about": "(Nature chemistry, 2017)",
  "key": {"SIN3A-TGIF1 interaction": {"molecular_target": "T1, SIN3A-TGIF1 interaction (Homo sapiens, UniProt Q96ST3)", "T1 sequence (Q96ST3 1-400)": "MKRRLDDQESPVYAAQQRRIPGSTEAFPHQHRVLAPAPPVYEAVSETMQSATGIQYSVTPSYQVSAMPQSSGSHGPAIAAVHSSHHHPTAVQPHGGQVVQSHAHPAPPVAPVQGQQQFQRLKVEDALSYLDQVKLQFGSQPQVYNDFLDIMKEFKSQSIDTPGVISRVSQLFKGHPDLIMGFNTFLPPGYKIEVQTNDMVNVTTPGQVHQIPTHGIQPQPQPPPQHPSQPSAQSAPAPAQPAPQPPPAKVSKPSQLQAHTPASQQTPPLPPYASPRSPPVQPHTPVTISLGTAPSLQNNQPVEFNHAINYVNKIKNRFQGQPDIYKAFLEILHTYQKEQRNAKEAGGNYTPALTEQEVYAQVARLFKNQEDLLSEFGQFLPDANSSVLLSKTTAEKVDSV", "test": "co-immunoprecipitation western blot, Flag-SIN3A / Myc-TGIF1", "type": "biochemical", "details": "50 μM, 1 h, anti-Myc blotting", "summary_of_the_method": "(§1)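 Flag-SIN3A (a.a. 1-400, WT or K155 mutants) or Flag-GFP was co-expressed in HEK 293T cells with Myc-TGIF1 or Myc-TGIF2. Lysates were treated with DMSO or test compound (50 μM, 1 h), immunoprecipitated and analysed by anti-Myc western blot. Four biological replicates, mean ± SD. Unpaired Student's t-test, WT + compound vs K155R + compound.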"}, "TGIF2-SIN3A interaction": {"molecular_target": "T2, TGIF2-SIN3A interaction (Homo sapiens, UniProt Q96ST3)", "T2 sequence (Q96ST3 1-400)": "T1 sequence (Q96ST3 1-400)", "test": "SILAC co-immunoprecipitation-MS proteomics, SIN3A-TGIF2", "type": "biochemical", "details": "50 μM, 1 h, co-IP MS proteomics", "summary_of_the_method": "(§2)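 HEK293T cells were metabolically labeled with isotopically differentiated amino acids. Heavy cells were transfected with Flag-SIN3A and light cells with Flag-GFP. Cells were lysed and anti-Flag immunoprecipitated. Heavy and light IPs were combined, trypsin-digested and run on LC-MS/MS. SIN3A interactors were proteins enriched >five-fold over GFP. Paired comparisons were WT vs K155W-SIN3A, and DMSO vs test compound (50 μM, 1 h) on WT.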"}, "[1]": {"molecular_target": "T3, SIN3A K155R-TGIF1 interaction (Homo sapiens, UniProt Q96ST3, K155R)", "T3 sequence (Q96ST3 1-400 K155R)": "T1 sequence (Q96ST3 1-400) with K155R", "test": "co-immunoprecipitation western blot, Flag-SIN3A K155R / Myc-TGIF1", "type": "biochemical", "details": "50 μM, 1 h", "summary_of_the_method": "as §1"}, "K155 of SIN3A [2]": {"molecular_target": "T4, K155 of SIN3A (Homo sapiens, UniProt Q96ST3)", "T4 sequence (Q96ST3 1-400)": "T1 sequence (Q96ST3 1-400)", "test": "gel-based ABPP, blockade of probe labeling of SIN3A", "type": "binding", "details": "read-out: apparent IC50, blockade of probe labeling of K155, lysates of HEK293T cells expressing Flag-SIN3A a.a. 1-400"}, "SIN3A-TGIF2 interaction": {"molecular_target": "T5, SIN3A-TGIF2 interaction (Homo sapiens, UniProt Q96ST3)", "T5 sequence (Q96ST3 1-400)": "T1 sequence (Q96ST3 1-400)", "test": "co-immunoprecipitation western blot, Flag-SIN3A / Myc-TGIF2", "type": "biochemical", "details": "50 μM, 1 h", "summary_of_the_method": "as §1"}, "TGIF1-SIN3A interaction": {"molecular_target": "T6, TGIF1-SIN3A interaction (Homo sapiens, UniProt Q96ST3)", "T6 sequence (Q96ST3 1-400)": "T1 sequence (Q96ST3 1-400)", "test": "SILAC co-immunoprecipitation-MS proteomics, SIN3A-TGIF1", "type": "biochemical", "details": "50 μM, 1 h, co-IP MS proteomics", "summary_of_the_method": "as §2"}, "K155 of SIN3A [3]": {"molecular_target": "T7, K155 of SIN3A (Homo sapiens, UniProt Q96ST3)", "T7 sequence (Q96ST3 1-1273)": "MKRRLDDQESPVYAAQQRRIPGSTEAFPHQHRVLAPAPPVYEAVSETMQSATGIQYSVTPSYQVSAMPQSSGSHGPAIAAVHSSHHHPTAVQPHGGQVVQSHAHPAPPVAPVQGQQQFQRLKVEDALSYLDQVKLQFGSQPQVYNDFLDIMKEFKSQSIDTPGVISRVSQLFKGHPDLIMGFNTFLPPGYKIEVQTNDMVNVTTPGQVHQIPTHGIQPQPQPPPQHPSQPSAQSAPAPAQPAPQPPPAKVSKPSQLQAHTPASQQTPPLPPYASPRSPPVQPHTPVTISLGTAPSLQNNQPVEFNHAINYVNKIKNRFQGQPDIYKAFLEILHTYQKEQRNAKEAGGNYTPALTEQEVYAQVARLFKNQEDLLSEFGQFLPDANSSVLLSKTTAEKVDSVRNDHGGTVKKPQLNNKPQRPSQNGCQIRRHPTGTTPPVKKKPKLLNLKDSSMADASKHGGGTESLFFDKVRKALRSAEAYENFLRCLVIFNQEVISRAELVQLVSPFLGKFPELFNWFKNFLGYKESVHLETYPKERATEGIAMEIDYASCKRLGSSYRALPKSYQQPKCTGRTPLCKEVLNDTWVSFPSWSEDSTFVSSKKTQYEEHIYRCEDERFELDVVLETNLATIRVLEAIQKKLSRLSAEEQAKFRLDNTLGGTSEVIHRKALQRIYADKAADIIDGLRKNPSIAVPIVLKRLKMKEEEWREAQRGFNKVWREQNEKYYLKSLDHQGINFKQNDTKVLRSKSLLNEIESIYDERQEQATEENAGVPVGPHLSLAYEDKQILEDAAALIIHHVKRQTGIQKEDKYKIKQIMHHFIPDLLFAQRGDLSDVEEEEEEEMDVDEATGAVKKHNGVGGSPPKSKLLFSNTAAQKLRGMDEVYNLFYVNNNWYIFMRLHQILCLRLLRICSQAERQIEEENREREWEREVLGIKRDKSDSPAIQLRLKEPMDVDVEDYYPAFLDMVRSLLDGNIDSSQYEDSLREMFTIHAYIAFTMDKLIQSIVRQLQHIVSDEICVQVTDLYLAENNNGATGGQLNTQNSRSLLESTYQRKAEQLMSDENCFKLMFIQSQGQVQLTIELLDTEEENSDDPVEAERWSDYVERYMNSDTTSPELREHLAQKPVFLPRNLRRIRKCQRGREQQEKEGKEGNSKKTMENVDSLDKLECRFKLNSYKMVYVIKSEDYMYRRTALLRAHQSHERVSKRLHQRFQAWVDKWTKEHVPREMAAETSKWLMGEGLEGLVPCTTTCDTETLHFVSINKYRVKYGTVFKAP", "test": "competitive isoTOP-ABPP, SIN3A K155", "type": "binding", "details": "50 μM, human cancer cell proteomes", "summary_of_the_method": "(§3)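 Human cancer cell proteomes were pretreated with an amine-reactive electrophilic fragment (50–100 μM) or DMSO, then probe 1 (100 μM). Labeled proteins were CuAAC-conjugated to isotopic TEV-cleavable azide-biotin tags (DMSO heavy, fragment light), combined and analysed by isoTOP-ABPP. R = DMSO/fragment MS1 peak ratio of probe-labeled peptides. R ≥ 4 (≥75% loss of enrichment) defines liganding.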"}, "NUDT2 [4]": {"molecular_target": "T8, NUDT2 (Homo sapiens, UniProt P50583)", "T8 sequence (P50583 whole entry)": "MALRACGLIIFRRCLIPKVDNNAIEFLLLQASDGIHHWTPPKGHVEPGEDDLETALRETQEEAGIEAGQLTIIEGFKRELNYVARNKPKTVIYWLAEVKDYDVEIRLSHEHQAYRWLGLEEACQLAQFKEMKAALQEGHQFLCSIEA", "test": "NUDT2 substrate assay", "type": "biochemical", "details": "compared with gel-based ABPP IC50 of 2 μM"}, "NUDT2 [5]": {"molecular_target": "T8, NUDT2", "test": "gel-based ABPP, blockade of probe labeling of NUDT2", "type": "binding", "details": "read-out: apparent IC50, blockade of probe labeling of NUDT2", "summary_of_the_method": "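Flag-tagged NUDT2 was recombinantly expressed in HEK 293T cells. Samples were treated with test compound, then a lysine-reactive probe, and analysed by gel-based ABPP. Apparent IC50 is from blockade of probe labeling of the liganded lysine.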"}, "K89 of NUDT2": {"molecular_target": "K89 of NUDT2 (Homo sapiens, UniProt P50583)", "sequence (P50583 whole entry)": "as above", "test": "competitive isoTOP-ABPP, NUDT2 K89", "type": "binding", "summary_of_the_method": "as §3"}, "K35 in transthyretin TTR": {"molecular_target": "K35 in transthyretin TTR (Homo sapiens, UniProt P02766)", "test": "competitive isoTOP-ABPP, TTR K35", "type": "binding", "details": "compared with fragments 29 and 30", "summary_of_the_method": "as §3"}},
  "note": "Residue numbers refer to the chain shown, from its start.",
  "data": [
    {"smiles": "O=C(Oc1c(F)c(F)c(F)c(F)c1F)c1cc(C(F)(F)F)cc(C(F)(F)F)c1", "note": "[fragment 21]", "values": [
      {"measurement": "effect on co-immunoprecipitation of TGIF1 with SIN3A", "setting": "SIN3A-TGIF1 interaction", "value": "blocked"},
      {"measurement": "effect on TGIF2-SIN3A interaction", "setting": "TGIF2-SIN3A interaction", "value": "marginal effect"},
      {"measurement": "effect on SIN3A-TGIF1 interaction with K155R mutant", "setting": "[1]", "value": "conferred resistance"},
      {"measurement": "IC50", "setting": "K155 of SIN3A [2]", "value": 5, "unit": "µM"},
      {"measurement": "effect on co-immunoprecipitation of TGIF2 with SIN3A", "setting": "SIN3A-TGIF2 interaction", "value": "partial blockade"},
      {"measurement": "effect on TGIF1-SIN3A interaction", "setting": "TGIF1-SIN3A interaction", "value": "strongly blocked"},
      {"measurement": "R value (DMSO/fragment) for tryptic peptide containing K155", "setting": "K155 of SIN3A [3]", "value": 20},
      {"measurement": "blockade of probe 1 labeling of K155", "setting": "K155 of SIN3A [3]", "value": "> 95", "unit": "%"}
    ]},
    {"smiles": "COC(=O)NC(=NC(=O)OCC1c2ccccc2-c2ccccc21)n1cccn1", "note": "[fragment 49]", "values": [
      {"measurement": "IC50, inhibition of NUDT2 activity", "setting": "NUDT2 [4]", "value": "equivalent IC50 value"},
      {"measurement": "IC50", "setting": "NUDT2 [5]", "value": 2, "unit": "µM"},
      {"measurement": "reactivity with K89 of NUDT2", "setting": "K89 of NUDT2", "value": "preferentially reacting"}
    ]},
    {"smiles": "O=C(Oc1ccc([N+](=O)[O-])cc1[N+](=O)[O-])c1cc(C(F)(F)F)cc(C(F)(F)F)c1", "note": "[fragment 31]", "values": [
      {"measurement": "targeting of K35 of TTR", "setting": "K35 in transthyretin TTR", "value": "preferentially targeted"}
    ]}
  ]
}
